Most compounds without a hit are left out; they make up all but 2.9% or so of the library.
CAL PDZ FP-1 – untagged CAL PDZ binding inhibitors, primary screen, biochemical, fluorescence polarization, HTS | 300,000 tested, 0.92% active | inhibition, % at 24.9 µM | purified CAL PDZ, TMR-peptide fluorescence polarization, 1 h | AID 602252, 2012;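 active = mean inhibition of at least 30% with at least half of replicates also reaching 30%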;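 note: 0% = DMSO neutral control and 100% = excess unlabeled competitor peptide PRC23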
CAL PDZ FP-2 – CAL PDZ peptide-binding inhibitors, primary screen, biochemical, fluorescence polarization, Cer-tagged CAL PDZ, HTS; inhibition, % at 20 µM; purified CAL PDZ, TMR-peptide fluorescence polarization, 1 h; 330,000 tested, 0.02% active;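 active = highest replicate inhibition of at least 40%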;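 note: plate controls were DMSO neutral control wells for no effect and unlabeled competitor peptide control wells for full effect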
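System: purified tagged CAL PDZ domain construct (CerCALP). Schedule: 1 h incubation at room temperature before polarization reading. Medium: 25 mM sodium phosphate pH 7.4, 150 mM NaCl, TCEP, IgG, Thesit. Read-out: percent inhibition from loss of millipolarization. Measured by: FP readout, S and P plane fluorescence. Probe or stimulus: fluorescent TMR peptide probe.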
SIRT5 block – SIRT5 desuccinylase inhibitors, primary screen, biochemical, fluorescence imaging, single point, set 5 | inhibition, % at 15 µM | 330,000 tested, 1.1% active | Purified SirT5, succinyl-peptide AMC, trypsin-coupled fluorescence | NAD-dependent protein deacylase sirtuin-5, mitochondrial (Homo sapiens), Q9NXA8 | AID 652115, 2013; in the data active = inhibition above about 15%
Target sequence (Q9NXA8 whole entry, looked up): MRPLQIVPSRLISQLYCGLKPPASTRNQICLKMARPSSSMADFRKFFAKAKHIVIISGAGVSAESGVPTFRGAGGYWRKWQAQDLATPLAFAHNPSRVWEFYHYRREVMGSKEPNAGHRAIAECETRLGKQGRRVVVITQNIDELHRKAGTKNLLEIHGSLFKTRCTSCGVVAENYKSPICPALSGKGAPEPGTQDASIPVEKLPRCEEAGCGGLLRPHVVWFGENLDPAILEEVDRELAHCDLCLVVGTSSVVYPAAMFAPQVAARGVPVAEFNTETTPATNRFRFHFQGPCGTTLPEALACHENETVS
ERAP1 inh – human ERAP1 aminopeptidase inhibitors, primary screen, biochemical, single point, plate reader | Endoplasmic reticulum aminopeptidase 1 (Homo sapiens), Q9NZ08 | recombinant ERAP1, Leu-AMC fluorescence, 60 min | inhibition, % at 10.7 µM | 340,000 tested, 0.15% active | AID 652197, 2013;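 active = mean replicate inhibition of at least 30%, or all replicates individually reaching that 30% level; inactive = mean below 30% and not every replicate reaching it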;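 note: 0% = neutral control wells and 100% = L-leucinethiol positive control wells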
DENV2 CPE – inhibitors of DENV2 cytopathic effect, primary screen, cell-based, plate reader, single concentration; CPE inhibition, % at 9.99 µM; DENV2-infected cells, cytopathic effect rescue; 350,000 tested, 1.7% active; in the data active = CPE inhibition above about 20%, passing the limit was not always enough; tested in BHK-21 cells;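 note: 0% = median of neutral control wells and 100% = median of positive control wells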
S100A4 MyoIIA – inhibitors of S100A4-myosin IIA peptide binding, primary screen, biochemical, fluorescence polarization, TAMRA-MyoIIA peptide; Protein S100-A4 (Homo sapiens), P26447; inhibition, % at 10.7 µM; 360,000 tested, 0.14% active; AID 652163, 2013;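 active = mean inhibition of at least 70% across replicates, with every replicate also reaching that level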
Target sequence (P26447 whole entry, looked up): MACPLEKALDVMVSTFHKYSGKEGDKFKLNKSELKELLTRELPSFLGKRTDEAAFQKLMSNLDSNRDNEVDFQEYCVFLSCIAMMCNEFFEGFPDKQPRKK
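Compound dosing: one dose per compound; test system: human S100A4 monomer with TAMRA-labelled myosin IIA peptide; probe or stimulus: TAMRA-labelled myosin IIA heavy-chain peptide probe, 5 nM; medium: HEPES buffer with Ca2+, pH 7.2; schedule: 5 min incubation before reading; benchmarks: neutral control DMSO, positive control TFP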
An asterisk follows results filed as active; ? = inconclusive; · = no result shown.

SMILES | CAL PDZ FP-1 | CAL PDZ FP-2 | SIRT5 block | ERAP1 inh | DENV2 CPE | S100A4 MyoIIA
O=C(c1ccco1)N1CCN(C(=O)c2ccc(-c3cccc(C(F)(F)F)c3)o2)CC1 | -5.6 | -3.6 | 1.5 | -5.2 | 101.0* | -1.9
CCC(=O)NC[C@H]1[C@@H](c2ccccc2)[C@@H](CO)N1C(=O)C1CCC1 | · | · | 1.7 | -0.1 | 18.8 | -4.1
CCOC(=O)C1=CN(CC)S(=O)(=O)NC1c1cccc(OC)c1 (centres undefined) | -3.4 | -0.9 | -4.4 | 0.3 | 23.7* | -6.8
COc1ccc(S(=O)(=O)N(C)C[C@@H]2Oc3c(NC(=O)Nc4ccc5c(c4)OCO5)cccc3C(=O)N([C@@H](C)CO)C[C@@H]2C)cc1 | · | · | 3.7 | 1.0 | 26.6* | 5.1
CCC(C)c1ccc(NC(=O)NCCN2CCCCC2)cc1 (centres undefined) | · | -0.8 | · | 1.1 | 29.7* | -15.3
Nc1ccc(-c2cc3ccccc3c(=O)o2)cc1 | -1.2 | 0.0 | · | -2.4 | 67.5* | 2.8
Cn1cnc(S(=O)(=O)N[C@@H]2CC[C@H](CC(=O)Nc3ccccc3)O[C@H]2CO)c1 | · | · | -7.7 | -0.2 | ? | 45.1
C/C(=N\Nc1ccc(C(=O)O)cc1)c1ccc(Br)cc1 | 0.0 | 0.0 | 21.0* | · | 13.6 | -5.8
Cc1cccc(-c2cc(N3CCCN(C)CC3)n3nccc3n2)c1 | · | · | -5.5 | 0.9 | 1.5 | 111.7*
CCCc1ccc(OCC(O)CN2CCN(c3ccccc3)CC2)cc1 (centres undefined) | 1.2 | -1.3 | · | 2.8 | 11.5 | -2.5
Cc1cccc(S(=O)(=O)N2C[C@@H](O)COC[C@@H]3O[C@H](CC(=O)NCc4ccc5c(c4)OCO5)CC[C@H]32)c1 | · | · | -4.3 | 1.2 | -5.8 | 3.8
Cc1ccc(S(=O)(=O)N(C)C[C@@H]2OCc3cn(nn3)CCCC(=O)N([C@@H](C)CO)C[C@@H]2C)cc1 | · | · | -1.7 | -1.6 | -2.2 | -59.8
CCC(=O)N1[C@H](C#N)[C@@H](c2ccccc2-c2ccccc2)[C@@H]1CO | · | · | -1.7 | 2.5 | 16.0 | -2.3
C[C@@H]1CCCCO[C@@H](CN(C)Cc2ccccc2)[C@H](C)CN([C@H](C)CO)C(=O)c2cc(NC(=O)Nc3ccc(F)cc3)ccc2O1 | · | · | -9.0 | 2.2 | 41.0* | 30.0
Cc1noc(C)c1NC(=O)N(C)C[C@@H]1Oc2ncc(C#CC(C)C)cc2C(=O)N([C@H](C)CO)C[C@H]1C | · | · | -14.8 | 1.1 | 13.0 | -5.9
O=C(C[C@@H]1C[C@@H]2c3cc(NC(=O)CC4CC4)ccc3O[C@@H]2[C@@H](CO)O1)NCc1ccc(-c2ccccc2)cc1 | · | · | 4.7 | 9.4 | 10.3 | 2.7
C[C@H](CO)N1C[C@H](C)[C@@H](CN(C)CC2CC2)Oc2ccc(NS(=O)(=O)c3cn(C)cn3)cc2C1=O | · | · | · | -0.2 | 32.7* | 5.1
CCC(=O)N1CCCCN2[C@H](CO)[C@H](c3ccc(/C=C/c4ccccc4)cc3)[C@@H]2C1 | · | · | -5.3 | 0.5 | -1.4 | -5.7
O=C(O)CCNC(=O)c1ccc(NC(=O)Cc2ccc(Cl)cc2)cc1 | -1.2 | -0.4 | 26.1* | 0.0 | · | -2.7
COCC(=O)Nc1ccc2c(c1)C(=O)N(C)C[C@@H](OC)[C@H](C)CN(C(C)=O)[C@@H](C)CO2 | · | · | -1.3 | -2.9 | 32.2* | 4.7
CC(C)(C)NC(=O)C(c1ccncc1)n1c(=O)c(-c2ccco2)nc2ccccc21 (centres undefined) | · | · | -2.8 | -9.9 | 30.6* | -5.0
O=C(C[C@H]1CC[C@@H]2[C@H](COC[C@@H](O)CN2Cc2ccc(Oc3ccccc3)cc2)O1)N1CCCCC1 | · | · | -2.7 | 2.5 | 6.1 | 8.3
C[C@@H]1CN([C@H](C)CO)C(=O)Cc2cc(NC(=O)CCN3CCOCC3)ccc2O[C@@H]1CN(C)CC1CC1 | · | · | -2.8 | -1.6 | 2.7 | 4.1
Cc1noc(C)c1NC(=O)N(C)C[C@@H]1Oc2ccc(NC(=O)C3CC3)cc2CC(=O)N([C@H](C)CO)C[C@H]1C | · | · | 4.2 | 1.1 | -4.0 | 4.9
O=C(Cc1cccc(C(F)(F)F)c1)Nc1cccc(S(=O)(=O)N2CCCC2)c1 | -3.2 | -1.9 | 6.3 | 0.9 | -1.9 | -4.0
O=C(OCc1c(F)cccc1Cl)c1cc([N+](=O)[O-])ccc1N1CCOCC1 | · | -0.5 | 6.5 | -1.6 | 67.8* | -1.2
